Assay outcomes: PubChem, The Scripps Research Institute Molecular Screening Center
A selection: hits, their analogues and other compounds. The true share with any hit is near 4.5%.
OX1R antag-1: OX1R (human) antagonism; 1.8% of 330,000 active; AID 485270; OX1R-expressing cells, FRET antagonist read-out; inhibition, % at 6.6 µM; O43613; in the data active = inhibition mostly above about 38%, no sharp cut-off; inactive = mostly below about 40%;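 also: 0% = agonist challenge alone and 100% = reference antagonist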
Target sequence (O43613 whole entry, looked up): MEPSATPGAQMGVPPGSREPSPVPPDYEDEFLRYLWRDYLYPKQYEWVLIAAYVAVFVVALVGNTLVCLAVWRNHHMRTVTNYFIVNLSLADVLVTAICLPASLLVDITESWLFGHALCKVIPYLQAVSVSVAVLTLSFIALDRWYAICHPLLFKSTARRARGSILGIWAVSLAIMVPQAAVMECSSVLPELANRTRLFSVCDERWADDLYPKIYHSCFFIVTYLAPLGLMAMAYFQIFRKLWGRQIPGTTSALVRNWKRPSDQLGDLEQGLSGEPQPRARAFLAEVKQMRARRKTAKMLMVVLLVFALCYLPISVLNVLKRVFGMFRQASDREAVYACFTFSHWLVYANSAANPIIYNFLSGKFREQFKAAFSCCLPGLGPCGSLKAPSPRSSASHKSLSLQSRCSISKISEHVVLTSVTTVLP
OX1R antag-2: antagonists of human orexin 1 receptor; O43613; CHO/OX1R cells, Fluo-8 calcium fluorescence, orexin A; inhibition, % at 5 µM; 0.43% of 330,000 active; AID 434989;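 active = inhibition above its plate's threshold, mean inhibition of all tested compounds on the plate plus 3 SD, cut at about 37% in these data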;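 also: 0% = orexin A challenge wells and 100% = SB-334867-A antagonist wells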
CHO parental Ca: counter-screen for OX1R antagonists: effect in parental CHO cells; inhibition, % at 5.6 µM; parental CHO-K1, ATP-induced calcium, Fluo-8 fluorescence; AID 463079; 0.63% of 330,000 active;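 active = inhibition above that plate's mean sample inhibition plus 3 SD, cut at about 26% in these data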;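 also: 0% = ATP-challenged DMSO wells and 100% = DMSO wells without ATP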
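Test system: untransfected parental CHO cell line; also added: ATP stimulus; dosing: 5.6 µM, single dose; signal: calcium-sensitive Fluo-8 fluorescence; measure: percent inhibition of ATP-evoked calcium rise, normalized to controls; benchmarks: low control ATP plus DMSO, high control DMSO only; replication: one well per compound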
TAAR1 ag: agonists of human TAAR1; CHO RD-HGA16 TAAR1, Fluo-8 calcium fluorescence; vehicle wells 0%, saturating PEA agonist 100%; activation, % at 3 µM; 0.99% of 360,000 active; AID 624467;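 active = activation above the mean activation of all test compounds in the run plus 3 SD, cut at about 38% in these data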
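Assay system – CHO-derived RD-HGA16 cells with stable Gα16 and human TAAR1 · Compound dosing – one-point dosing at 3 µM (nominal) · Incubation – 17-24 h seeding, 75 min 37 °C dye, 30 min RT · Measured by – kinetic Fluo-8 calcium fluorescence · Control set – DMSO vehicle as 0%, PEA at EC100 as 100% · Repeats – single well for each compound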
TAAR1 antagonist: antagonists of human TAAR1; CHO RD-HGA16 TAAR1, Fluo-8 calcium fluorescence, antagonist; inhibition, % at 3 µM; 1.5% of 360,000 active;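 active = inhibition above a per-plate cutoff, the mean inhibition of test compounds on that plate plus 3 SD, cut at about 49% in these data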;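 also: 0% = DMSO plus EC80 beta-PEA response and 100% = DMSO alone without agonist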
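System: CHO RD-HGA16 cells bearing hTAAR1. Reagent: EC80 β-phenethylamine stimulus. Schedule: seeding 17-24 h prior, 75-min 37 °C, 30-min RT dye loading. Signal: Fluo-8 intracellular calcium dye fluorescence, real-time kinetic reads. Read-out: % inhibition from peak post-agonist over basal fluorescence ratio. Benchmarks: vehicle wells and EC80 agonist wells. Replicates: n of 1.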
GPR7 antag: human neuropeptides B/W receptor 1 antagonism. P48145. GPR7-expressing cells, fluorescence antagonist assay. inhibition, % at 4.4 µM. 1.1% of 290,000 active. AID 1861; in the data active = inhibition above about 16%, passing the limit was not always enough;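 also: cells stimulated with the agonist NPW; 0% = agonist with vehicle and 100% = vehicle without agonist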
Target sequence (P48145 whole entry, looked up): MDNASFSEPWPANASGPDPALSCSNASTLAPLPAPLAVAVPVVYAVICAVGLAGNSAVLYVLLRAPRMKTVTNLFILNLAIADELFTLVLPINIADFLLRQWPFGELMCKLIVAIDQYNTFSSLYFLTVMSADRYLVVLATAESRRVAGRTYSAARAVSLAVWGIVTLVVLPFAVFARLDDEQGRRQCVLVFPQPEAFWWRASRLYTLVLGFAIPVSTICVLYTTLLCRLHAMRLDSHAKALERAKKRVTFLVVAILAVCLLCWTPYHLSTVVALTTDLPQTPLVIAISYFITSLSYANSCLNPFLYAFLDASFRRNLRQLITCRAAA
OX1R Fluo8 conf: OX1R (human) antagonism, confirmed | shares compounds with OX1R antag-2 | 38% of 1,100 active | AID 492963 | inhibition, % at 5 µM | CHO/OX1R cells, orexin A calcium Fluo-8 fluorescence; in the data active = inhibition above about 29%;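 also: 0% = agonist challenge alone and 100% = reference antagonist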
CHO Ca counter: counter-screen: parental CHO calcium response change, triplicate | shares compounds with OX1R antag-2 | parental CHO-K1, ATP-induced calcium, Fluo-8 fluorescence | inhibition, % at 5.6 µM | 9.3% of 1,100 active | AID 492965;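 active = inhibition above a per-plate limit, the mean inhibition of that plate's test compounds plus 3 SD, cut at about 25% in these data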;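 also: 0% = ATP challenge with DMSO and 100% = DMSO without ATP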
OX1R HTRF confirm: OX1R (human) antagonism, HTRF confirmed; inhibition, % at 6.6 µM; AID 492964; shares compounds with OX1R antag-1; OX1R-expressing cells, HTRF antagonist assay; 49% of 1,800 active; in the data active = inhibition above about 55%;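 also: CHO cells expressing OX1R stimulated with orexin A at about EC80; 0% = agonist challenge alone and 100% = reference antagonist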
CHO-K1 HTRF: counter-screen for OX1R antagonists: effect in parental CHO-K1 cells; shares compounds with OX1R antag-1; HTRF counterscreen; inhibition, % at 6.6 µM; 48% of 1,800 active; in the data active = inhibition above about 17%;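 also: 0% = agonist challenge with vehicle and 100% = vehicle alone without agonist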
An asterisk follows results filed as active.

Results for COC(=O)C1=C/CCCN(C(c2ccccc2)c2ccccc2)/C=C\1C(=O)OC ?
TAAR1 ag: -0.7; TAAR1 antagonist: -33.0

How did CCc1sc(C(=O)Nc2nc(-c3ccccn3)cs2)cc1C do in these assays?
OX1R antag-1: 52.2*; OX1R antag-2: 38.5; CHO parental Ca: -11.4; OX1R Fluo8 conf: 18.8; CHO Ca counter: -7.4; OX1R HTRF confirm: 32.4; CHO-K1 HTRF: 10.3

How did Cc1sc2ncnc(N3CCC(C(=O)Nc4nc(-c5ccc(F)cc5)cs4)CC3)c2c1C do in these assays?
OX1R antag-1: 12.7; OX1R antag-2: 3.1; CHO parental Ca: 5.3; TAAR1 ag: 3.1; TAAR1 antagonist: 15.2

Results for Cc1onc(-c2ccccc2)c1C(=O)N(Cc1ccccc1)C(C)C ?
OX1R antag-1: 3.9; OX1R antag-2: -32.5; CHO parental Ca: -21.9; TAAR1 ag: -3.9; TAAR1 antagonist: -19.8; GPR7 antag: -5.4

How did COc1ccc(-c2nnc(SCC(=O)NC3CCCc4ccccc43)n2N)cc1 (stereo unspecified) do in these assays?
OX1R antag-1: 20.9; OX1R antag-2: -21.0; CHO parental Ca: -21.2; TAAR1 ag: -1.8; TAAR1 antagonist: 16.5; GPR7 antag: -5.2

What do the screens show for `Cc1ccc(-c2ccc(/C=N\NC(=O)C3C(=O)NCC3c3ccccc3)o2)cc1Cl` (stereo unspecified)?
OX1R antag-1: 69.5*; OX1R antag-2: 29.3; CHO parental Ca: -5.4; TAAR1 ag: 12.5; TAAR1 antagonist: 5.5; GPR7 antag: -4.8; OX1R Fluo8 conf: 48.3*; CHO Ca counter: 5.0; OX1R HTRF confirm: 60.9*; CHO-K1 HTRF: 11.1

Results for Cc1cc(C)nc(NC(=O)/C=C/c2ccc(Cl)cc2Cl)c1 ?
OX1R antag-1: 91.9*; OX1R antag-2: 42.7; CHO parental Ca: -22.1; TAAR1 ag: 3.3; TAAR1 antagonist: 37.4; GPR7 antag: -7.2; OX1R Fluo8 conf: -4.7; CHO Ca counter: -5.2; OX1R HTRF confirm: 63.2*; CHO-K1 HTRF: 2.7

What do the screens show for `O=C(c1ccoc1)N1CCC2(CC1)Oc1ccc(Cl)cc1C(=O)C21CC(c2ccccc2)=NO1` (stereo unspecified)?
OX1R antag-1: 18.4; OX1R antag-2: -7.9; CHO parental Ca: -13.1; TAAR1 ag: 13.4; TAAR1 antagonist: 33.3

How did C/C(=N\Nc1ccc(C(F)(F)F)cn1)c1ccc(S(=O)(=O)NCc2ccco2)cc1 do in these assays?
OX1R antag-1: 34.7; OX1R antag-2: 30.2; CHO parental Ca: -15.4; TAAR1 ag: 2.4; TAAR1 antagonist: 35.8; GPR7 antag: 1.3; OX1R Fluo8 conf: 4.0; CHO Ca counter: -0.4

How did COC(=O)C1=C(C(=O)OC)[C@@H]2N(C)c3ccc(OC)cc3[C@@]23C[C@@H](C(=O)OC)N(S(=O)(=O)c2ccc(OC)cc2)C3=N1 do in these assays?
OX1R antag-1: 7.6; OX1R antag-2: -18.7; CHO parental Ca: -10.1; TAAR1 ag: 14.3; TAAR1 antagonist: 13.7

How did O=[N+]([O-])c1ccc(-c2cnc(SC(c3ccccc3)c3ccccc3)[nH]2)cc1 do in these assays?
OX1R antag-1: 54.4*; OX1R antag-2: 36.9; CHO parental Ca: 16.6; TAAR1 ag: 0.0; TAAR1 antagonist: 38.3; GPR7 antag: 17.9; OX1R Fluo8 conf: 18.2; CHO Ca counter: 12.2; OX1R HTRF confirm: 68.0*; CHO-K1 HTRF: 12.0

What do the screens show for `COc1ccc(OC)c(/C=N/NC(=O)c2cc3c(OC)cccc3[nH]2)c1`?
OX1R antag-1: 100.8*; OX1R antag-2: 70.6*; CHO parental Ca: -22.8; TAAR1 ag: 11.1; TAAR1 antagonist: 15.9; GPR7 antag: 1.0; OX1R Fluo8 conf: 31.6*; CHO Ca counter: -14.2; OX1R HTRF confirm: 88.6*; CHO-K1 HTRF: 10.0

What do the screens show for `Cc1ccc(S(=O)(=O)N(C)C)cc1NC(=O)C(C)OC(=O)/C=C/c1cccs1` (stereo unspecified)?
OX1R antag-1: 19.2; OX1R antag-2: -20.3; CHO parental Ca: -8.9; TAAR1 ag: 2.6; TAAR1 antagonist: -5.3; GPR7 antag: -8.3

What do the screens show for `C[C@@H](NC(=O)c1nc[nH]c1C(=O)N1CCc2ccccc2C1)c1ccccc1`?
OX1R antag-1: 5.2; OX1R antag-2: -13.2; CHO parental Ca: -9.2; TAAR1 ag: 9.9; TAAR1 antagonist: -7.7

Results for NNC(=O)c1cc2sccc2s1 ?
OX1R antag-1: 86.8*; OX1R antag-2: 91.1*; CHO parental Ca: -27.1; TAAR1 ag: 3.2; TAAR1 antagonist: 6.2; GPR7 antag: -6.8; OX1R Fluo8 conf: 1.4; CHO Ca counter: 17.8; OX1R HTRF confirm: 21.6; CHO-K1 HTRF: 3.5

Results for Cc1cc(C(=O)COC(=O)c2ccc(O)cc2O)c(C)n1-c1ccccc1 ?
OX1R antag-1: 1.9; OX1R antag-2: 33.4; CHO parental Ca: 8.2; TAAR1 ag: 0.8; TAAR1 antagonist: 35.0; OX1R Fluo8 conf: 5.1; CHO Ca counter: 7.6

What do the screens show for `O=C(Nc1ccccc1)c1cc(C2CCCCN2C(=O)OCCF)on1` (stereo unspecified)?
TAAR1 ag: 3.3; TAAR1 antagonist: -9.8

How did CCN(Cc1ccccc1)C(=O)COC(=O)c1cc(S(=O)(=O)Nc2c(C)n(C)n(-c3ccccc3)c2=O)ccc1C do in these assays?
OX1R antag-1: 80.8*; OX1R antag-2: 19.8; CHO parental Ca: -27.4; TAAR1 ag: -1.1; TAAR1 antagonist: -4.8; GPR7 antag: 1.8; OX1R HTRF confirm: 74.4*; CHO-K1 HTRF: -5.2

What do the screens show for `CCC1CN(S(=O)(=O)c2cc(-c3cc(C)no3)ccc2OC)c2cc(C)ccc2O1` (stereo unspecified)?
OX1R antag-1: 73.2*; OX1R antag-2: 62.9*; CHO parental Ca: -27.9; TAAR1 ag: -1.7; TAAR1 antagonist: -35.5; GPR7 antag: 4.1; OX1R Fluo8 conf: 27.0; CHO Ca counter: -8.9; OX1R HTRF confirm: 85.6*; CHO-K1 HTRF: 1.6

What do the screens show for `O=C(CSc1ccc(Br)c2cccc(Cl)c12)Nc1ccc(S(=O)(=O)Nc2nccs2)cc1`?
OX1R antag-1: 96.5*; OX1R antag-2: 79.6*; CHO parental Ca: 0.8; TAAR1 ag: 1.4; TAAR1 antagonist: -16.0; GPR7 antag: -19.3; OX1R Fluo8 conf: 73.6*; CHO Ca counter: -3.1; OX1R HTRF confirm: 89.8*; CHO-K1 HTRF: 8.7

How did C=CCn1c(SCC(=O)Nc2sccc2C(N)=O)nc2sc(C)c(C)c2c1=O do in these assays?
OX1R antag-1: 19.6; OX1R antag-2: 43.3; CHO parental Ca: -14.3; TAAR1 ag: 1.1; TAAR1 antagonist: 8.1; GPR7 antag: -4.5; OX1R Fluo8 conf: -0.9; CHO Ca counter: -14.6
